Test [1] has as its target Cholinesterase (Homo sapiens, UniProt P06276). As to the kind of experiment: Inhibition of BuChE in human plasma using butyrylthiocholine iodide as substrate by Ellman's colorimetric method. In outline: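 The BuChE source is plasma from 5 healthy human volunteers (24–60 years, both sexes), centrifuged at 1000× g for 15 min at room temperature and stored at −20 °C. In 20 mM phosphate buffer pH 7.4, plasma was incubated 150 s with 0.8 mM butyrylthiocholine iodide and DTNB. Absorbance of the yellow anion was read at 415 nm. Protein was determined by Peterson-modified Lowry against BSA.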

In test [2] the target is T1, Acetylcholinesterase (Rattus norvegicus, UniProt P37136).
T1 sequence (P37136 whole entry): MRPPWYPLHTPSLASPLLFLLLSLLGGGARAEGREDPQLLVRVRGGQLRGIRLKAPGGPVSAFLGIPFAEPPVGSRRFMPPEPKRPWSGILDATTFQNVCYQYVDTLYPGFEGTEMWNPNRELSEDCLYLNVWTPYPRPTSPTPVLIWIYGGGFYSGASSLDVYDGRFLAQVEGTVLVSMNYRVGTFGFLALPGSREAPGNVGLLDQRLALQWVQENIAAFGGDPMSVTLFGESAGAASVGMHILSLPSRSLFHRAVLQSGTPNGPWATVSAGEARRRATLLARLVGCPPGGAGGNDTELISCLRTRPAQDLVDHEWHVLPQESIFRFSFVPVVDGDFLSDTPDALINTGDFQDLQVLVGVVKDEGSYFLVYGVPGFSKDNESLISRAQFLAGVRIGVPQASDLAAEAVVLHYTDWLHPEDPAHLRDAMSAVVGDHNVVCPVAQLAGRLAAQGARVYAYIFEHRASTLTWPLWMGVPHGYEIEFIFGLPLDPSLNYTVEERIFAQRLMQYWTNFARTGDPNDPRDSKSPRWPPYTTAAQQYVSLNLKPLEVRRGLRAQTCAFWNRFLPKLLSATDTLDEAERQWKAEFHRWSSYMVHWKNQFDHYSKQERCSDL
The experiment in a line: Inhibition of AChE in Wistar rat brain cortex using acetylthiocholine iodide as substrate by Ellman's colorimetric method. The essentials: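 Enzyme source is the cortex of adult male Wistar rats (2–3 months), dissected on ice and homogenized in cold 10 mM Tris-HCl pH 7.2 with 160 mM sucrose. The 10,000× g supernatant (10 min, 4 °C) was stored at −20 °C. The sample in 20 mM phosphate pH 7.4 was incubated 150 s with 0.8 mM acetylthiocholine iodide plus DTNB.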

The nature of test [3]: Ratio of IC50 for BuChE in human plasma to IC50 for AChE in Wistar rat brain cortex. It counts as cell-free.

Sequence of Cholinesterase (P06276 whole entry): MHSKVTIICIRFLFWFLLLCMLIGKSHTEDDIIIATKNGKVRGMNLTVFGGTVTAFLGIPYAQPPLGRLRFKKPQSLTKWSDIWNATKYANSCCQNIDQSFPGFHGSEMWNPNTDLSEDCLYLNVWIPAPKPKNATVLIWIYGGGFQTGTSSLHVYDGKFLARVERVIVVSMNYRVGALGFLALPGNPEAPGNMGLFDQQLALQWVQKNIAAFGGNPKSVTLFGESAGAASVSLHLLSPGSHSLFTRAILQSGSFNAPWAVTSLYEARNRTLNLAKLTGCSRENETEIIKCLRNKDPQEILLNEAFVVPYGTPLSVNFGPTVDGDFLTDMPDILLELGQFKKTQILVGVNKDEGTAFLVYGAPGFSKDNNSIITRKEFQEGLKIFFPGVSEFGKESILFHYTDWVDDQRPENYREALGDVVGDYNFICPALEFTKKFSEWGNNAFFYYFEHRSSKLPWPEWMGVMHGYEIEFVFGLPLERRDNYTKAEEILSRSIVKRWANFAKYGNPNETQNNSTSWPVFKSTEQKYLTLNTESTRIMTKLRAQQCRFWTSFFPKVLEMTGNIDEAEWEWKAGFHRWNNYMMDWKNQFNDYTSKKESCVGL

Take `O=[N+]([O-])c1ccc(-c2nc(-c3ccccc3)c(-c3ccccc3)n2CCCCCCNc2c3c(nc4ccccc24)CCCC3)cc1`: the values for the IC50 in test [1] (read-out: IC50) and in test [2] were 12.4 nM and “Not Active”, respectively.

As for `N#Cc1ccc(-c2nc(-c3ccccc3)c(-c3ccccc3)n2CCCCCCCNc2c3c(nc4ccccc24)CCCC3)cc1`, the figures for the IC50 in test [1] (read-out: IC50) and in test [2] were 7.1 nM and “Not Active”, respectively.

On to `c1ccc2c(NCCCCCCCNc3c4c(nc5ccccc35)CCCC4)c3c(nc2c1)CCCC3`, for which the IC50 in test [1] (read-out: IC50) was determined as 9.03 nM.

Turning to `Fc1ccc(-c2nc(-c3ccccc3)c(-c3ccccc3)n2CCCCCCCNc2c3c(nc4ccccc24)CCCC3)cc1`, the Ratio IC50 in test [3] was found to be 1.7. In addition, the IC50 is 67.3 nM in test [1] (read-out: IC50) and 38.5 nM in test [2] (read-out: IC50).

Consider `c1ccc(-c2nc(-c3ccccc3)n(CCCCCCCCCn3c(-c4ccccc4)nc(-c4ccccc4)c3-c3ccccc3)c2-c2ccccc2)cc1`, for which the IC50 result in test [1] and in test [2] was “Not Active” in each case.

In the case of `Clc1cccc(-c2nc(-c3ccccc3)c(-c3ccccc3)n2CCCCCCNc2c3c(nc4ccccc24)CCCC3)c1`, the figures for the IC50 in test [1] (read-out: IC50) and in test [2] were 34.8 nM and “Not Active”, respectively.

Consider `COc1ccc(-c2nc(-c3ccccc3)c(-c3ccccc3)n2CCCCCCCCNc2c3c(nc4ccccc24)CCCC3)cc1`, for which the Ratio IC50 in test [3] amounted to 0.6. Moreover, the results for the IC50 in test [1] (read-out: IC50) and in test [2] (read-out: IC50) were 82.3 nM and 126 nM, respectively.

As to `Clc1ccc(-c2nc(-c3ccccc3)c(-c3ccccc3)n2CCCCCCCCCCNc2c3c(nc4ccccc24)CCCC3)cc1`, the IC50 entry in test [1] and in test [2] was “Not Active” throughout.

On to `Clc1ccc(-c2nc(-c3ccccc3)c(-c3ccccc3)n2CCCCCCCCNc2c3c(nc4ccccc24)CCCC3)cc1`, for which the Ratio IC50 in test [3] is 18.5. Further, the IC50 in test [1] (read-out: IC50) came to 109 nM; in test [2] (read-out: IC50), 5.87 nM.

In the case of `N#Cc1ccc(-c2nc(-c3ccccc3)c(-c3ccccc3)n2CCCCCCNc2c3c(nc4ccccc24)CCCC3)cc1`, the IC50 was 29.6 nM in test [1] (read-out: IC50) and “Not Active” in test [2].

Regarding `c1ccc(-c2nc(-c3ccccc3)n(CCCCCCCNc3c4c(nc5ccccc35)CCCC4)c2-c2ccccc2)cc1`, the Ratio IC50 in test [3] came out at 1.1. The IC50 is 92.4 nM in test [1] (read-out: IC50) and 80.7 nM in test [2] (read-out: IC50).

As to `COc1ccc(-c2nc(-c3ccccc3)c(-c3ccccc3)n2CCCCCCCNc2c3c(nc4ccccc24)CCCC3)cc1`, the Ratio IC50 in test [3] was found to be 0.9. Moreover, the IC50 in test [1] (read-out: IC50) came out at 61.7 nM; in test [2] (read-out: IC50), 68.7 nM.

For the molecule `N#Cc1ccc(-c2nc(-c3ccccc3)c(-c3ccccc3)n2CCCCCCCCNc2c3c(nc4ccccc24)CCCC3)cc1`, the IC50 in test [1] (read-out: IC50) is 30.5 nM; in test [2], “Not Active”.

Consider `c1ccc(-c2nc(-c3ccccc3)n(CCCCCCn3c(-c4ccccc4)nc(-c4ccccc4)c3-c3ccccc3)c2-c2ccccc2)cc1`, for which the IC50 result in test [1] and in test [2] was “Not Active” each time.

For the molecule `COc1ccc(-c2nc(-c3ccccc3)c(-c3ccccc3)n2CCCCCCNc2c3c(nc4ccccc24)CCCC3)cc1`, the IC50 in test [1] (read-out: IC50) was 36 nM; in test [2], “Not Active”.

In the case of `O=[N+]([O-])c1ccc(-c2nc(-c3ccccc3)c(-c3ccccc3)n2CCCCCCCCNc2c3c(nc4ccccc24)CCCC3)cc1`, the values for the IC50 in test [1] (read-out: IC50) and in test [2] were 120 nM and “Not Active”, respectively.

`c1ccc(-c2nc(-c3ccccc3)n(CCCCCCCn3c(-c4ccccc4)nc(-c4ccccc4)c3-c3ccccc3)c2-c2ccccc2)cc1`: the IC50 entry in test [1] and in test [2] was “Not Active” throughout.

Take `c1ccc(-c2nc(-c3ccccc3)n(CCCCCCCCCCn3c(-c4ccccc4)nc(-c4ccccc4)c3-c3ccccc3)c2-c2ccccc2)cc1`: the IC50 entry in test [1] and in test [2] was “Not Active” each time.

For `c1ccc(-c2nc(-c3ccccc3)n(CCCCCCCCn3c(-c4ccccc4)nc(-c4ccccc4)c3-c3ccccc3)c2-c2ccccc2)cc1`, the IC50 result in test [1] is “Not Active”; in test [2] (read-out: IC50), 42.5 nM.

Regarding `c1ccc(-c2nc(-c3ccccc3)n(CCCCCCNc3c4c(nc5ccccc35)CCCC4)c2-c2ccccc2)cc1`, the results for the IC50 in test [1] (read-out: IC50) and in test [2] were 58 nM and “Not Active”, respectively.

Turning to `Clc1cccc(-c2nc(-c3ccccc3)c(-c3ccccc3)n2CCCCCCCNc2c3c(nc4ccccc24)CCCC3)c1`, the IC50 entry in test [1] and in test [2] was “Not Active” in each case.

Take `Clc1ccc(-c2nc(-c3ccccc3)c(-c3ccccc3)n2CCCCCCCCCNc2c3c(nc4ccccc24)CCCC3)cc1`: the IC50 entry in test [1] and in test [2] was “Not Active” in each case.

Take `Clc1ccc(-c2nc(-c3ccccc3)c(-c3ccccc3)n2CCCCCCCNc2c3c(nc4ccccc24)CCCC3)cc1`: in test [3], the Ratio IC50 is 0.6. Also, the IC50 in test [1] (read-out: IC50) was 37.6 nM; in test [2] (read-out: IC50) it was 59.8 nM.

Regarding `O=[N+]([O-])c1ccc(-c2nc(-c3ccccc3)c(-c3ccccc3)n2CCCCCCCNc2c3c(nc4ccccc24)CCCC3)cc1`, the Ratio IC50 in test [3] came out at 1. Further, the figures for the IC50 in test [1] (read-out: IC50) and in test [2] (read-out: IC50) were 76.9 nM and 72.1 nM, respectively.

Take `Clc1cccc(-c2nc(-c3ccccc3)c(-c3ccccc3)n2CCCCCCCCNc2c3c(nc4ccccc24)CCCC3)c1`: the IC50 result in test [1] and in test [2] was “Not Active” throughout.

For `c1ccc(-c2nc(-c3ccccc3)n(CCCCCCCCNc3c4c(nc5ccccc35)CCCC4)c2-c2ccccc2)cc1`, the IC50 entry in test [1] and in test [2] was “Not Active” throughout.

In the case of `Clc1ccc(-c2nc(-c3ccccc3)c(-c3ccccc3)n2CCCCCCNc2c3c(nc4ccccc24)CCCC3)cc1`, the IC50 was 29.3 nM in test [1] (read-out: IC50) and “Not Active” in test [2].

For the molecule `Fc1ccc(-c2nc(-c3ccccc3)c(-c3ccccc3)n2CCCCCCNc2c3c(nc4ccccc24)CCCC3)cc1`, the 50% inhibitory concentration (IC50) in test [1] (read-out: IC50) was 55.2 nM; in test [2], “Not Active”.

Take `Fc1ccc(-c2nc(-c3ccccc3)c(-c3ccccc3)n2CCCCCCCCNc2c3c(nc4ccccc24)CCCC3)cc1`: the Ratio IC50 in test [3] was 2.2. Also, the results for the IC50 in test [1] (read-out: IC50) and in test [2] (read-out: IC50) were 57.3 nM and 25.8 nM, respectively.

In general, IC50 refers to the concentration at which inhibition is half-maximal.
